Data: ChEMBL document CHEMBL4368909, “Identification of Dihydrofuro[3,4- d]pyrimidine Derivatives as Novel HIV-1 Non-Nucleoside Reverse Transcriptase Inhibitors with Promising Antiviral Activities and Desirable Physicochemical Properties” (J Med Chem, 2019)
≈ marks a conversion by molar mass, not a printed value.

Columns and labels:
[1] = Aqueous solubility of the compound at pH at 7.4 by HPLC analysis; format: physicochemical; settings: buffer, pH 7.4
In short: (§1)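 Aqueous solubility read by HPLC in buffer at pH 2.0, 7.0 or 7.4.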

[2] = test system: Human immunodeficiency virus 1; test: Antiviral activity against wild type HIV1 3B infected in human MT4 cells assessed as reduction in virus-induced cytopathic effect after 5 days by MTT assay; format: functional, organism-based; settings: Human immunodeficiency virus 1, 3B, MT4, 120 h
[3] = test system: Human immunodeficiency virus 1; test: Antiviral activity against HIV1 RES056 infected in human MT4 cells assessed as reduction in virus-induced cytopathic effect after 5 days by MTT assay; format: functional, organism-based; settings: Human immunodeficiency virus 1, RES056, MT4, 120 h
MT4 = test: Cytotoxicity against human MT4 cells after 5 days by MTT assay; format: cell-based; settings: mt4, 120 h
[4] = test system: Human immunodeficiency virus 1; test: Antiviral activity against HIV1 harboring reverse transcriptase L100I mutant infected in human MT4 cells assessed as reduction in virus-induced cytopathic effect after 5 days by MTT assay; format: functional, organism-based; settings: Human immunodeficiency virus 1, MT4, 120 h
[5] = test system: Human immunodeficiency virus 1; test: Antiviral activity against HIV1 harboring reverse transcriptase K103N mutant infected in human MT4 cells assessed as reduction in virus-induced cytopathic effect after 5 days by MTT assay; format: functional, organism-based; settings: Human immunodeficiency virus 1, MT4, 120 h
[6] = test system: Human immunodeficiency virus 1; test: Antiviral activity against HIV1 harboring reverse transcriptase Y181C mutant infected in human MT4 cells assessed as reduction in virus-induced cytopathic effect after 5 days by MTT assay; format: functional, organism-based; settings: Human immunodeficiency virus 1, MT4, 120 h
[7] = test system: Human immunodeficiency virus 1; test: Antiviral activity against HIV1 harboring reverse transcriptase F227L/V106A double mutant infected in human MT4 cells assessed as reduction in virus-induced cytopathic effect after 5 days by MTT assay; format: functional, organism-based; settings: Human immunodeficiency virus 1, MT4, 120 h
[8] = test system: Human immunodeficiency virus 1; test: Resistance factor, ratio of EC50 for HIV1 harboring reverse transcriptase L100I mutant to EC50 for wild type HIV1; format: functional
In short: (§2)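 The resistance factor is the EC50 against the mutant strain divided by the EC50 against wild-type HIV-1. Both were measured in MT-4 cells by MTT read-out of protection from virus-induced cytopathicity.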

[9] = test system: Human immunodeficiency virus 1; test: Resistance factor, ratio of EC50 for HIV1 harboring reverse transcriptase Y188L mutant to EC50 for wild type HIV1; format: functional; in short: as §2
[10] = test system: Human immunodeficiency virus 1; test: Resistance factor, ratio of EC50 for HIV1 harboring reverse transcriptase E138K mutant to EC50 for wild type HIV1; format: functional; in short: as §2
[11] = test system: Human immunodeficiency virus 1; test: Resistance factor, ratio of EC50 for HIV1 harboring reverse transcriptase F227L/V106A double mutant to EC50 for wild type HIV1; format: functional; in short: as §2
[12] = biological target: Human immunodeficiency virus type 1 reverse transcriptase (Human immunodeficiency virus 1, UniProt Q72547); test: Inhibition of recombinant HIV1 reverse transcriptase using (DIG)-dUTP and biotin-labeled dNTPs as substrate after 1 hr by ELISA
[13] = Aqueous solubility of the compound at pH at 7 by HPLC analysis; format: physicochemical; settings: buffer, pH 7; in short: as §1
[14] = Aqueous solubility of the compound at pH at 2 by HPLC analysis; format: physicochemical; settings: buffer, pH 2; in short: as §1
Cytochrome P450 2C9 = Cytochrome P450 2C9 (Homo sapiens, UniProt P11712); test: Inhibition of CYP2C9 in human liver microsomes using diclofenac as substrate after 10 mins in presence of NADPH; format: ADME
Sequence of Cytochrome P450 2C9 (P11712 whole entry): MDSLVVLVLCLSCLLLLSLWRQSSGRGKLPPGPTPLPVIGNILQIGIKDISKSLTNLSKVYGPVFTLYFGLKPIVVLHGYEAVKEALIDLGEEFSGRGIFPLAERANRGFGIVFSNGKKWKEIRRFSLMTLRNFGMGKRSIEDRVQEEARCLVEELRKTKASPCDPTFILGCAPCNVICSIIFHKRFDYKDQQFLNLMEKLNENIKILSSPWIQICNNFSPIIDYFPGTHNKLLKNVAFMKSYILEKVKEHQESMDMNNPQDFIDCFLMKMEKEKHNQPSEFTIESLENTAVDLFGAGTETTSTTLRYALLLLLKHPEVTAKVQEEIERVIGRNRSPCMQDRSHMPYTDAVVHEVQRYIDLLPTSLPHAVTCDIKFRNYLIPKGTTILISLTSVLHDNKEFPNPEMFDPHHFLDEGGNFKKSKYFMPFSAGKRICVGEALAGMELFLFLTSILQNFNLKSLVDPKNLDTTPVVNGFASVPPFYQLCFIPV

Cytochrome P450 2C19 = Cytochrome P450 2C19 (Homo sapiens, UniProt P33261); test: Inhibition of CYP2C19 in human liver microsomes using S-mephenytoin as substrate after 10 mins in presence of NADPH; format: ADME
Sequence of Cytochrome P450 2C19 (P33261 whole entry): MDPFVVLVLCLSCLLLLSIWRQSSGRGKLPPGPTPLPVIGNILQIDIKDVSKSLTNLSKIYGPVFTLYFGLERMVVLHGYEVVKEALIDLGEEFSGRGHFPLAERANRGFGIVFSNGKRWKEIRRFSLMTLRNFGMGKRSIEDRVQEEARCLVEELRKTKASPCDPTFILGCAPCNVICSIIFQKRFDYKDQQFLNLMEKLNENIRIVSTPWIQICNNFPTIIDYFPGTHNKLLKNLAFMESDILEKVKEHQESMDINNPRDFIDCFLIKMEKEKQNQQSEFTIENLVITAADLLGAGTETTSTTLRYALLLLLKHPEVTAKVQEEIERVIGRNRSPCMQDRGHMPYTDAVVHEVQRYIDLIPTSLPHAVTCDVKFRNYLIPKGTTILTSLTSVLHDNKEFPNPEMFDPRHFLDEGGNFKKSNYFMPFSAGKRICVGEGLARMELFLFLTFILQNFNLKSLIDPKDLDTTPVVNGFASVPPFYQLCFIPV

Cytochrome P450 2D6 = Cytochrome P450 2D6 (Homo sapiens, UniProt P10635); test: Inhibition of CYP2D6 in human liver microsomes using dextromethorphan as substrate after 10 mins in presence of NADPH; format: ADME
Sequence of Cytochrome P450 2D6 (P10635 whole entry): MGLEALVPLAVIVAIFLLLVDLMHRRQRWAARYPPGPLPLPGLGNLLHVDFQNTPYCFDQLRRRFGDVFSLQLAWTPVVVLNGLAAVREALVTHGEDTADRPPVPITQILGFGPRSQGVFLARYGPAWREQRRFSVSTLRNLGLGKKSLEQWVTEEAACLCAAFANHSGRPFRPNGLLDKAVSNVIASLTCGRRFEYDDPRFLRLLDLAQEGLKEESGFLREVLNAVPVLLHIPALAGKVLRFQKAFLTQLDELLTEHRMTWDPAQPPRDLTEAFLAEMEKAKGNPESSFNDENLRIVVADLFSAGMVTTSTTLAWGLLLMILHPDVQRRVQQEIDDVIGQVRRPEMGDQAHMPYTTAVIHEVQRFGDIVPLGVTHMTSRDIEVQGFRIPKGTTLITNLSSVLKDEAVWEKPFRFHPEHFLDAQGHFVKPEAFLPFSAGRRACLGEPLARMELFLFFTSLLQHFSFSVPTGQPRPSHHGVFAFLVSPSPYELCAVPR

Cytochrome P450 3A4 = Cytochrome P450 3A4 (Homo sapiens, UniProt P08684); test: Inhibition of CYP3A4 in human liver microsomes using midazolam as substrate after 10 mins in presence of NADPH; format: ADME
Sequence of Cytochrome P450 3A4 (P08684 whole entry): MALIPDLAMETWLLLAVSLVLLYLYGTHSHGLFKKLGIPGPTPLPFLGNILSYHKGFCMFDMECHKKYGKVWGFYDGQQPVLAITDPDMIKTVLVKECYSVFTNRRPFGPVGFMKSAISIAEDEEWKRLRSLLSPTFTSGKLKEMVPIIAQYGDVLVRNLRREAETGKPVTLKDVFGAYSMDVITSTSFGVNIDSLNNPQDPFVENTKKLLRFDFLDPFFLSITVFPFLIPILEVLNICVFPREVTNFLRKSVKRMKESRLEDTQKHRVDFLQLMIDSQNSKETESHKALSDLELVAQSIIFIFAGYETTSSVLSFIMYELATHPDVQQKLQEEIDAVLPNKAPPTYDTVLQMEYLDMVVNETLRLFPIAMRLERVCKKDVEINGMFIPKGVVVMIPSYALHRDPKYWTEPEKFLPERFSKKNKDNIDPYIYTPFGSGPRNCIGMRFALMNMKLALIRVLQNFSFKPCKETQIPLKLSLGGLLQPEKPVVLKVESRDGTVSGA

[15] = Protein binding in human plasma assessed as recovery rate at 2 uM after 5 hrs by LC/MS analysis; format: ADME, cell-free
[16] = Tmax in Wistar rat at 2 mg/kg, iv by LC-MS/MS analysis; format: ADME, organism-based; settings: in vivo
In short: (§3)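 Male/unspecified Wistar rats given one dose, 2 mg/kg intravenously or 20 mg/kg orally; plasma concentration–time profiles followed; PK parameters reported as mean ± SD, n = 5.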

[17] = Tmax in Wistar rat at 20 mg/kg, po by LC-MS/MS analysis; format: ADME, organism-based; settings: in vivo; in short: as §3
[18] = Cmax in Wistar rat at 2 mg/kg, iv by LC-MS/MS analysis; format: ADME, organism-based; design: dose 2 mg/kg, route intravenous; settings: in vivo; in short: as §3
[19] = Cmax in Wistar rat at 20 mg/kg, po by LC-MS/MS analysis; format: ADME, organism-based; design: dose 20 mg/kg, route oral; settings: in vivo; in short: as §3
[20] = AUCt in Wistar rat at 20 mg/kg, po by LC-MS/MS analysis; format: ADME, organism-based; settings: in vivo; in short: as §3
[21] = AUC (0 to infinity) in Wistar rat at 2 mg/kg, iv by LC-MS/MS analysis; format: ADME, organism-based; design: dose 2 mg/kg, time infinity, route intravenous; settings: in vivo; in short: as §3
[22] = AUC (0 to infinity) in Wistar rat at 20 mg/kg, po by LC-MS/MS analysis; format: ADME, organism-based; design: dose 20 mg/kg, route oral, time infinity; settings: in vivo; in short: as §3
[23] = Clearance in Wistar rat at 2 mg/kg, iv by LC-MS/MS analysis; format: ADME, organism-based; settings: in vivo; in short: as §3
[24] = Oral bioavailability in Wistar rat at 20 mg/kg by LC-MS/MS analysis; format: ADME, organism-based; settings: in vivo; in short: as §3
[25] = Acute toxicity in Kunming mouse assessed as mortality at 800 mg/kg, po measured after 2 weeks; format: organism-based; settings: in vivo, 336 h
In short: (§4)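 Kunming mice received a single intragastric dose of 800 mg/kg. Deaths and behaviour were observed over 2 weeks and compared with a control group.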

[26] = Acute toxicity in Kunming mouse assessed as behavior abnormalities at 800 mg/kg, po measured after 2 weeks; format: organism-based; settings: in vivo, 336 h; in short: as §4
[27] = Sub-acute toxicity in Kunming mouse assessed as behavior abnormalities at 50 mg/kg/day, po administered for 2 weeks by hematoxylin and eosin staining-based assay; format: organism-based; settings: in vivo, 336 h
In short: (§5)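 Mice were dosed orally at 50 mg/kg/day for 2 weeks and observed for behavioural abnormalities during treatment. Organs were then examined by hematoxylin–eosin staining.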

[28] = Sub-acute toxicity in Kunming mouse assessed as effect on heart at 50 mg/kg/day, po administered for 2 weeks by hematoxylin and eosin staining-based assay; format: organism-based; settings: in vivo, 336 h; in short: as §5
[29] = Sub-acute toxicity in Kunming mouse assessed as effect on liver at 50 mg/kg/day, po administered for 2 weeks by hematoxylin and eosin staining-based assay; format: organism-based; settings: in vivo, 336 h; in short: as §5
[30] = Sub-acute toxicity in Kunming mouse assessed as effect on spleen at 50 mg/kg/day, po administered for 2 weeks by hematoxylin and eosin staining-based assay; format: organism-based; settings: in vivo, 336 h; in short: as §5
[31] = Sub-acute toxicity in Kunming mouse assessed as effect on lungs at 50 mg/kg/day, po administered for 2 weeks by hematoxylin and eosin staining-based assay; format: organism-based; settings: in vivo, 336 h; in short: as §5
[32] = Sub-acute toxicity in Kunming mouse assessed as effect on kidneys at 50 mg/kg/day, po administered for 2 weeks by hematoxylin and eosin staining-based assay; format: organism-based; settings: in vivo, 336 h; in short: as §5
[33] = test system: Human immunodeficiency virus 2; test: Antiviral activity against HIV2 ROD infected in human MT4 cells assessed as reduction in virus-induced cytopathic effect after 5 days by MTT assay; settings: Human immunodeficiency virus 2, ISOLATE ROD, MT4, 120 h

Cc1cc(C#N)cc(C)c1Oc1nc(NC2CCN(Cc3ccc(C(N)=O)cc3)CC2)nc2c1COC2
solubility [1]: 6.59 µg/mL (≈ 13.2 µM) | EC50 [2]: 1.6 nM | EC50 [3]: 41.5 nM | CC50 (MT4): > 250000 nM | EC50 [4]: 2.4 nM | EC50 [5]: 0.9 nM | EC50 [6]: 4.4 nM | EC50 [7]: 19 nM | Ratio EC50 [8]: 1.5 | Ratio EC50 [9]: 5.3 | Ratio EC50 [10]: 4.4 | Ratio EC50 [11]: 11.9 | IC50 [12]: 51 nM | solubility [13]: 13.3 µg/mL (≈ 26.7 µM) | solubility [14]: 198 µg/mL (≈ 397 µM) | IC50 (Cytochrome P450 2C9): 46600 nM | IC50 (Cytochrome P450 2C19): > 50000 nM | IC50 (Cytochrome P450 2D6): > 50000 nM | IC50 (Cytochrome P450 3A4): > 50000 nM | Drug recovery [15]: 86.3% | Tmax [16]: 1.98 min | Tmax [17]: 79.8 min | Cmax [18]: 460 ng/mL | Cmax [19]: 400 ng/mL | AUC(0-t) [20]: 1550 ng·h/mL | AUC(0-inf) [21]: 543 ng·h/mL | AUC(0-inf) [22]: 1660 ng·h/mL | clearance [23]: 61.5 mL/min/kg | F [24]: 30.96% | Activity [25]: Non-Toxic | Activity [26]: Non-Toxic | Activity [27]: Non-Toxic | Activity [28]: Non-Toxic | Activity [29]: Non-Toxic | Activity [30]: Non-Toxic | Activity [31]: Non-Toxic | Activity [32]: Non-Toxic | EC50 [33]: 12700 nM
